We go through 9 compounds from ChEMBL document CHEMBL1137639, “Novel small-molecule inhibitors of transmissible gastroenteritis virus” (Antimicrob Agents Chemother, 2007).

By IC50 is commonly meant the point on the concentration scale where inhibition reaches its midpoint. As usually defined, the GI50 is the concentration giving 50% growth inhibition. Broadly, the EC50 is the concentration at which the effect is half-maximal.

SMILES strings stand for the structures. Calls of active or inactive are those of the source. No cut-off for these calls is given here.

In data set [1] the target is Replicase polyprotein 1ab (Severe acute respiratory syndrome-related coronavirus, UniProt P0C6X7). As to the kind of experiment: Inhibition of SARS Coronavirus 3C-like protease expressed in Escherichia coli.
Data set [2] can be described thus: Cytotoxicity against swine testicle cells after 18 hrs. It is filed as cell-based, Sus scrofa. As to conditions: pig. The gist of the method: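 ST cells in MEM with 10% fetal bovine serum were exposed to eight concentrations of compound for 18 h. GI50 was derived from the dose-response curves.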
In data set [3] the test system is Transmissible gastroenteritis virus. Description: Antiviral activity against Transmissible gastroenteritis virus TFI infected in swine testicle cells assessed as inhibition of S and N protein expression treated 2 hrs before infection measured after 6 hrs post infection by indirect immunofluorescent assay. As to conditions: Alphacoronavirus 1, TFI. It is filed as functional, organism-based. The gist of the method: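 ST cells, with or without a 2-h compound pretreatment, infected with TGEV at MOI 10. At 6 h they were fixed in 80% acetone and stained with mAbs to S and N protein, then FITC anti-mouse Ig for 60 min at room temperature. Fluorescence was read at ex 485/em 535 nm. Eight concentrations were tested, and EC50 was taken from dose-response curves.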

For data set [4] the test system is unchanged. As to the kind of experiment: Antiviral activity against Transmissible gastroenteritis virus TFI infected in swine testicle cells assessed as protection against virus-induced caspase 3 activation at 5 uM after 18 hrs post infection. It is filed as functional, organism-based. In short, it runs like this: (§1)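 TGEV-infected ST cells were treated with compound at 5 µM, and caspase activation was examined at 14 and 18 hpi. Lysates with equal total protein were run on SDS-PAGE and transferred to nitrocellulose. Blots were probed with anti-caspase-3 (β-actin antibody also used) and detected by enhanced chemiluminescence.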

The test system is the same in data set [5]. Description: Antiviral activity against Transmissible gastroenteritis virus TFI infected in swine testicle cells assessed as protection against virus-induced caspase 3 activation at 5 uM after 14 hrs post infection. It is filed as functional, organism-based. In short, it runs like this:
as §1

Data set [6] is described as follows: Inhibition of Transmissible gastroenteritis virus TFI recombinant GST-tagged 3C-like protease expressed in Escherichia coli BL21 (DE3). The gist of the method:
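The TGEV strain TFI 3CLpro was expressed in E. coli BL21(DE3) as a GST fusion, purified on glutathione resin, and had the tag cleaved with PreScission protease. IC50 came from at least eight concentrations.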

For data set [7], the system named is Transmissible gastroenteritis virus. Description: Antiviral activity against Transmissible gastroenteritis virus TFI infected in swine testicle cells assessed as protection against virus-induced cytopathic effect at 5 uM after 18 hrs post infection. It is filed as functional, organism-based. In short, it runs like this:
(§2)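 ST cell monolayers were inoculated with TGEV at MOI 5 and kept at 37°C under 5% CO2. Treatments were 5 µM compound, caspase inhibitor ZVAD-fmk at 100 µM as positive control, or 1% DMSO vehicle. At 18–24 hpi CPE was scored by microscopy as cell rounding, enlargement, syncytia and detachment. Two independent experiments were run.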
A general note: Damage to the host cells serves as the signal in cytopathic effect assays.

For data set [8] the test system is unchanged. Description: Antiviral activity against Transmissible gastroenteritis virus TFI infected in swine testicle cells assessed as reduction of N protein mRNA level at 10 uM after 6 hrs post infection after 6 hrs post infection by RT-PCR. It is filed as functional. More on the design: scale not given: the % may be the effect or the level left. In short, it runs like this: (§3)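 Viral RNA was extracted from lysates of TGEV-infected ST cells for SYBR green real-time RT-PCR, with primers for TGEV N protein or 3CLpro. Cycling was 50°C 2 min and 95°C 10 min, then 40 cycles of 95°C 15 s and 60°C 1 min. Levels were normalized to β-actin by the comparative CT method, with CT measured at least in triplicate.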

The test system is the same in data set [9]. Description: Antiviral activity against Transmissible gastroenteritis virus TFI infected in swine testicle cells assessed as reduction of N protein expression after 6 hrs post infection by Western blot analysis. It is filed as functional, organism-based. In short, it runs like this:
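TGEV-infected ST cells were treated with compound at 0.3 to 10 µM. Lysates with equal total protein were separated by SDS-PAGE, transferred to nitrocellulose, probed with anti-TGEV N protein antibody, and detected by enhanced chemiluminescence. Three independent experiments were run.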

The test system is the same in data set [10]. As to the kind of experiment: Antiviral activity against Transmissible gastroenteritis virus TFI infected in swine testicle cells assessed as reduction of 3CL protease mRNA level at 5 uM after 6 hrs post infection by RT-PCR. It is filed as functional. More on the design: scale not given: the % may be the effect or the level left. In short, it runs like this: as §3

Data set [11] has the same test system. As to the kind of experiment: Antiviral activity against Transmissible gastroenteritis virus TFI infected in swine testicle cells assessed as reduction of 3CL protease mRNA level at 10 uM after 6 hrs post infection by RT-PCR. More on the design: scale not given: the % may be the effect or the level left. It is filed as functional. The gist of the method:
as §3

The test system is the same in data set [12]. As to the kind of experiment: Antiviral activity against Transmissible gastroenteritis virus TFI infected in swine testicle cells assessed as reduction of N protein mRNA level at 1 uM after 6 hrs post infection by RT-PCR. It is filed as functional. Set-up: scale not given: the % may be the effect or the level left. The gist of the method:
as §3

Data set [13] has the same test system. Description: Antiviral activity against Transmissible gastroenteritis virus TFI infected in swine testicle cells assessed as protection against virus-induced cytopathic effect at 100 uM after 24 hrs post infection. It is filed as functional, organism-based.
Data set [14] has the same test system. Description: Antiviral activity against Transmissible gastroenteritis virus TFI infected in swine testicle cells assessed as protection against virus-induced cytopathic effect at 5 uM after 24 hrs post infection. It is filed as functional, organism-based. The gist of the method: as §2
Data set [15] has the same test system. Description: Antiviral activity against Transmissible gastroenteritis virus TFI infected in swine testicle cells assessed as reduction of 3CL protease mRNA level at 1 uM after 6 hrs post infection by RT-PCR. It is filed as functional. Set-up: scale not given: the % may be the effect or the level left. The gist of the method: as §3
Data set [16] has the same test system. As to the kind of experiment: Antiviral activity against Transmissible gastroenteritis virus TFI infected in swine testicle cells assessed as reduction of N protein mRNA level at 5 uM after 6 hrs post infection by RT-PCR. It is filed as functional. More on the design: scale not given: the % may be the effect or the level left. In short, it runs like this: as §3

The test system is the same in data set [17]. As to the kind of experiment: Antiviral activity against Transmissible gastroenteritis virus TFI infected in swine testicle cells assessed as protection against virus-induced cytopathic effect at 100 uM after 18 hrs post infection. It is filed as functional, organism-based. The gist of the method:
as §2

Data set [18] has the same test system. Description: Antiviral activity against Transmissible gastroenteritis virus TFI infected in swine testicle cells assessed as reduction of N protein mRNA level after 6 hrs post infection by RT-PCR. It is filed as functional, organism-based. In short, it runs like this: as §3
The test system is the same in data set [19]. Description: Antiviral activity against Transmissible gastroenteritis virus TFI infected in swine testicle cells assessed as reduction of 3CL protease mRNA level after 6 hrs post infection by RT-PCR. It is filed as functional, organism-based. In short, it runs like this: as §3

In [1], `CCC(/C=C1\Sc2cc(/C=C/c3ccccc3)ccc2N1CC)=C\c1sc2cc(C)c(C)cc2[n+]1CC` showed an IC50 of 6.6 µM. Moreover, in data set [2], the GI50 at 18 h was greater than 50 µM.

As to `C(/C1=C2Sc3ccccc3N2CC1)=C1\CC[n+]2c1sc1ccccc12`, the values for the IC50 in [1] and in [6] were 10.5 µM and 2.2 µM, respectively. Moreover, the EC50 in [3] is greater than 30 µM. The result in [4] and in data set [5] was inactive. In data set [2], the GI50 at 18 h is greater than 50 µM.

For the compound `CCN1/C(=C\C=C\c2sc3ccc(-c4nc5ccccc5s4)cc3[n+]2CC)Sc2ccc(-c3nc4ccccc4s3)cc21`, the IC50 in data set [1] was 2.5 µM; in data set [6] it was 2.1 µM. In addition, the EC50 in data set [3] was greater than 30 µM. In addition, the result in [4] and in data set [5] was inactive. Further, the GI50 at 18 h in data set [2] was greater than 50 µM.

Turning to `CCN1/C(=C\C=c2/s/c(=C\c3sc4ccccc4[n+]3CC)n(CC)c2=O)Sc2ccccc21`, the IC50 was determined as 10 µM in data set [1] and 2.2 µM in [6]. Besides, the EC50 in data set [3] was 17.4 µM. The outcome in data set [4] and in data set [5] was inactive. The GI50 at 18 h in data set [2] was greater than 50 µM.

Turning to `CCN1C(c2ccccc2)=C(c2ccccc2)S/C1=C/C=C/c1sc2c3ccccc3ccc2[n+]1CC.[Cl-]`, the figures for the IC50 in data set [1] and in [6] were 3.8 µM and 4.9 µM, respectively. Also, the result in [7], in [4], in data set [5], in data set [13], in [14] and in data set [17] was Active. Further, the Activity in [8] was 0.4%; in data set [9] it was “Dose-dependent effect”; in data set [10], 1.2%; in [11], 0.2%; in [12], 59.6%; in [15], 39.9%. For the same compound, in data set [16], the Activity was 3%. Besides, the 50% effective concentration (EC50) in data set [3] amounted to 4.5 µM. The same compound showed a GI50 at 18 h in [2] of 18.1 µM.

`CCC(=C\c1sc2c3ccccc3ccc2[n+]1CC)/C=C1/Sc2cc(C)c(C)cc2N1CC`: the IC50 in data set [1] is 5.4 µM; in data set [6], 8 µM. For the same compound, the outcome in data set [7], in [4], in data set [5], in data set [13], in data set [14] and in data set [17] was Active. The Activity in data set [8] is 1.1%; in data set [9] it was “Dose-dependent effect”; in [18], “Dose-dependent effect”; in data set [19], “Dose-dependent effect”; in data set [10], 0.5%; in data set [11], 0.3%. For the same compound, the Activity in [12] is 2.6%; in [15], 1.4%; in [16], 1.3%. Further, the EC50 in [3] amounted to 2.1 µM. In data set [2], growth was halved (GI50 at 18 h) at 21.3 µM.

`CCC(=C\c1sc2cc(C)c(C)cc2[n+]1CC)/C=C1/Sc2cc(/C=C/c3ccccc3)ccc2N1CC`: the result in [7], in data set [4], in data set [5], in [13], in data set [14] and in data set [17] was Active. Besides, the EC50 in [3] stood at 1.8 µM.

Turning to `CCN1/C(=C\C(=C/c2sc3ccccc3[n+]2CCCS(=O)(=O)[O-])OC)Sc2ccc(OC)cc21`, the IC50 was 7.3 µM in data set [1] and 3.3 µM in data set [6]. For the same compound, the result in data set [7], in data set [4], in [5], in data set [13], in [14] and in [17] was Active. Besides, the concentration giving a half-maximal response (EC50) in data set [3] is 3 µM. In data set [2], this compound showed a GI50 at 18 h of 13.1 µM.

Take `CCN1/C(=C\C=C\C2=CC(=C/c3sc4ccccc4[n+]3CC)/CC(C)C2)Sc2ccccc21` (configuration not stated): the figures for the IC50 in data set [1] and in [6] were 2 µM and 11.9 µM, respectively. In addition, the result in data set [7], in [4], in data set [5], in [13], in [14] and in [17] was Active. Also, the Activity in data set [8] is 1.4%; in [9], “Dose-dependent effect”; in data set [18] it was “Dose-dependent effect”; in [19], “Dose-dependent effect”; in data set [10] it was 2.3%; in [11] it was 1.4%. Besides, the Activity in data set [12] was 13.7%; in data set [15], 20.8%; in [16], 2.1%. In data set [3], the EC50 is 6.2 µM. Further, in data set [2], the GI50 at 18 h is greater than 50 µM.
